Values after ≈ are worked out from the molar mass of the structure shown. Active and inactive are the calls of the source. The rule behind the calls is not given here.
Legend:
[1] = target: T1, Bile acid receptor (Homo sapiens, UniProt Q96RI1); assay: Agonist activity at GST-tagged FXR LBD (187 to 472 residues) (unknown origin) assessed as FXR interaction with b-CPSSHSSLTERHKILHRLLQEGSPS-COOH by FRET assay
T1 sequence (Q96RI1 whole entry): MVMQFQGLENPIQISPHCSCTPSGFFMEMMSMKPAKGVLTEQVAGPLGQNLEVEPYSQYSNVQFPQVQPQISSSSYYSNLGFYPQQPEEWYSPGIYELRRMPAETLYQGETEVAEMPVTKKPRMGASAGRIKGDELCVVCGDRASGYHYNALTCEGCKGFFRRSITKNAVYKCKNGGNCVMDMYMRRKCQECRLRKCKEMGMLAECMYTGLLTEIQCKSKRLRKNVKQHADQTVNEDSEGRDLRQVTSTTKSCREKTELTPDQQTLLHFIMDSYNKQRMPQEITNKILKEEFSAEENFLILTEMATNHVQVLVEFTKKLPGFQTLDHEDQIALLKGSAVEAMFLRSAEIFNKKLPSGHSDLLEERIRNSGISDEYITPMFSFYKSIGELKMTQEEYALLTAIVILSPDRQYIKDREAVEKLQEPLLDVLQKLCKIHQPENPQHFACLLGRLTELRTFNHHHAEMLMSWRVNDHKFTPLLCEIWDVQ

[2] = target: T2, Bile acid receptor (Homo sapiens) (UniProt Q96RI1); assay: Agonist activity at GST-tagged FXR LBD (187 to 472 residues) (unknown origin) assessed as FXR interaction with b-CPSSHSSLTERHKILHRLLQEGSPS-COOH by FRET assay relative to GW4064
T2 sequence (whole entry): T1 sequence (Q96RI1 whole entry)

[3] = target: T1, Bile acid receptor; assay: Agonist activity at C-terminal Gal4-tagged human FXR (187 to 472 residues) expressed in HEK-293 cells co-expressing pFRluc by mammalian one hybrid assay; type: cell-based, HEK293
Summary of the method: (§1)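 Transient transfection of HEK293 cells with Gal4 DBD–human FXR LBD (187–472) chimera under CMV promoter plus pFRluc Gal4-driven firefly luciferase reporter. Cells treated with serial compound dilutions. EC50 from at least three experiments; efficacy is extrapolated maximum signal of the dose-response, GW4064 set to 100%.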

[4] = target: T2, Bile acid receptor (Homo sapiens); assay: Agonist activity at C-terminal Gal4-tagged human FXR (187 to 472 residues) expressed in HEK-293 cells co-expressing pFRluc by mammalian one hybrid assay relative to GW4064; type: cell-based; conditions: HEK293; summary of the method: as §1
[5] = Aqueous solubility of the compound; type: physicochemical; conditions: buffer
[6] = test system: Mus musculus; assay: Reduction in total cholesterol level in high fat diet enriched with cholesterol fed C57BL/6J mouse plasma at 10 mg/kg, po through gavage for 10 days measured after 4 hrs of final dosage relative to vehicle treated-control; type: functional, organism-based
Summary of the method: (§2)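 C57BL/6J mice pre-fed and kept on high fat diet (60% kcal fat) with 1% (w/w) cholesterol; 10 mg/kg by oral gavage for 10 days. Plasma total cholesterol and triglycerides taken at sacrifice 4 h after final dose, expressed as % change versus vehicle group.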

[7] = test system: Mus musculus; assay: Reduction in total triglyceride level in high fat diet enriched with cholesterol fed C57BL/6J mouse plasma at 10 mg/kg, po through gavage for 10 days measured after 4 hrs of final dosage relative to vehicle treated-control; type: functional, organism-based; summary of the method: as §2
[8] = Permeability of the compound assessed as compound influx measured after 16 hrs by PAMPA assay; type: ADME
Summary of the method: (§3)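 PAMPA, 16 h at rt. Flux = [C_acceptor/(C_donor + C_acceptor)] × 100 × 2. Membrane enrichment = C_membrane × 2/(C_acceptor + C_donor), membrane phase extracted into a volume equal to the acceptor or donor compartment.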

[9] = Permeability of the compound assessed as compound enrichment in membrane compartment measured after 16 hrs by PAMPA assay relative to control; type: ADME; summary of the method: as §3
[10] = Oral bioavailability in C57BL/6J mouse at 5 mg/kg; type: ADME, organism-based; conditions: in vivo
Summary of the method: (§4)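 Mice dosed 5 mg/kg orally and 1 mg/kg intravenously; bioavailability from both arms, all other parameters (AUC, Cmax, T1/2, Cl/F, Vd/F) calculated from the oral arm.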

[11] = Half life in C57BL/6J mouse at 5 mg/kg, po and 1 mg/kg, iv; type: ADME, organism-based; conditions: in vivo; summary of the method: as §4
[12] = Apparent oral clearance in C57BL/6J mouse at 5 mg/kg; type: ADME, organism-based; conditions: in vivo; summary of the method: as §4
[13] = Apparent oral volume of distribution in C57BL/6J mouse at 5 mg/kg; type: ADME, organism-based; conditions: in vivo; summary of the method: as §4
[14] = AUC in C57BL/6J mouse at 5 mg/kg, po and 1 mg/kg, iv; type: ADME, organism-based; conditions: in vivo; summary of the method: as §4
[15] = Cmax in C57BL/6J mouse at 5 mg/kg, po and 1 mg/kg, iv; type: ADME, organism-based; conditions: in vivo; summary of the method: as §4

Structure (SMILES) | EC50 [1] | Efficacy [2] | EC50 [3] | Efficacy [4] | other results
Cn1nc(C(=O)O)c2ccc([C@H]3C[C@](O)(c4ccc(OCc5c(-c6c(Cl)cccc6Cl)noc5C5CC5)cc4Cl)C3)cc21 | 19 nM | 99% | 50 nM | 82% | –
Clc1cc(OCc2c(-c3c(Cl)cccc3Cl)noc2C2CC2)ccc1C1CC1c1ccc(-c2nnn[nH]2)nc1 (configuration not stated) | 131 nM | 101% | 111 nM | 79% | –
O=C(O)c1ccc([C@@H]2C[C@H]2c2ccc(OCc3c(-c4c(Cl)cccc4Cl)noc3C3CC3)cc2Cl)cc1 | 80 nM | 99% | 47 nM | 89% | –
CC(C)n1nc(C(=O)O)cc1[C@@H]1C[C@H]1c1ccc(OCc2c(-c3c(Cl)cccc3Cl)noc2C2CC2)cc1Cl | 4 nM | 101% | 4 nM | 79% | –
O=C(O)c1cncc(C2CC2c2ccc(OCc3c(-c4c(Cl)cccc4Cl)noc3C3CC3)cc2Cl)c1 (configuration not stated) | 10 nM | 103% | 14 nM | 73% | solubility [5]: 165 µM (≈ 91.7 µg/mL)
O=C(O)c1cccc([C@H]2C[C@@H](c3ccc(OCc4c(-c5c(Cl)cccc5Cl)noc4C4CC4)cc3Cl)C2)c1 | 77 nM | 99% | 92 nM | 88% | –
CO[C@]1(c2ccc(OCc3c(-c4c(Cl)cccc4Cl)noc3C3CC3)cc2Cl)C[C@H](c2cccc(C(=O)O)c2)C1 | 79 nM | 93% | 102 nM | 75% | –
O=C(O)c1ccc([C@H]2C[C@@H]2c2ccc(OCc3c(-c4c(Cl)cccc4Cl)noc3C3CC3)cc2Cl)cc1 [PX-102] | 1090 nM | 100% | 186 nM | 71% | –
O=C(O)c1cccc([C@H]2C[C@@H]2c2ccc(OCc3c(-c4c(Cl)cccc4Cl)noc3C3CC3)cc2Cl)c1 | 219 nM | 101% | 90 nM | 88% | –
CCO[C@]1(c2ccc(OCc3c(-c4c(Cl)cccc4Cl)noc3C3CC3)cc2Cl)C[C@H](c2cccc(C(=O)O)c2)C1 | 277 nM | 94% | 220 nM | 89% | –
O=C(NCCS(=O)(=O)O)c1ccc(C2CC2c2ccc(OCc3c(-c4c(Cl)cccc4Cl)noc3C3CC3)cc2Cl)cc1 (racemic) | 76 nM | 98% | 1370 nM | 34% | –
Cn1nc(C(=O)O)c2ccc(C3CC3c3ccc(OCc4c(-c5c(Cl)cccc5Cl)noc4C4CC4)cc3Cl)cc21 (racemic) | 13 nM | 104% | 14 nM | 84% | –
O=C(O)c1ccc(C2CC2c2ccc(OCc3c(-c4c(Cl)cccc4Cl)noc3C3CC3)cc2Cl)cn1 (configuration not stated) | 66 nM | 101% | 57 nM | 68% | –
CS(=O)(=O)NC(=O)c1ccc([C@@H]2C[C@H]2c2ccc(OCc3c(-c4c(Cl)cccc4Cl)noc3C3CC3)cc2Cl)cc1 | 48 nM | 94% | 44 nM | 81% | –
O=C(O)c1cccc([C@@H]2C[C@H]2c2ccc(OCc3c(-c4c(Cl)cccc4Cl)noc3C3CC3)cc2Cl)c1 | 18 nM | 100% | 29 nM | 98% | Activity [6]: inactive; Activity [7]: inactive
O=C(O)c1cccc(N2CC(O)(c3ccc(OCc4c(-c5c(Cl)cccc5Cl)noc4C4CC4)cc3Cl)C2)c1 | 54 nM | 97% | – | 94% | permeability [8]: 27%; fold change (FC) [9]: 40
O=C(O)c1ccc([C@H]2C[C@](O)(c3ccc(OCc4c(-c5c(Cl)cccc5Cl)noc4C4CC4)cc3Cl)C2)cc1 | 24 nM | 105% | 63 nM | 71% | bioavailability [10]: 41%; half-life [11]: 1.1 h; CL/F [12]: 190 mL/min/kg; Vd/F [13]: 3.9 L/kg; AUC [14]: 180 ng·h/mL; solubility [5]: 192 µM (≈ 112 µg/mL); permeability [8]: 21%; fold change (FC) [9]: 9; Cmax [15]: 96 ng/mL
O=C(O)CNC(=O)c1ccc(C2CC2c2ccc(OCc3c(-c4c(Cl)cccc4Cl)noc3C3CC3)cc2Cl)cc1 (racemic) | 150 nM | 100% | 209 nM | 58% | –
O=C(O)c1cccc(C2CC2c2ccc(OCc3c(-c4c(Cl)cccc4Cl)noc3C3CC3)cc2Cl)c1 (racemic) | 32 nM | 102% | 34 nM | 87% | bioavailability [10]: 53%; half-life [11]: 1 h; CL/F [12]: 55 mL/min/kg; Vd/F [13]: 4.7 L/kg; AUC [14]: 800 ng·h/mL; solubility [5]: 20 µM (≈ 11.1 µg/mL); permeability [8]: 17%; fold change (FC) [9]: 33; Cmax [15]: 1060 ng/mL
CS(=O)(=O)NC(=O)c1ccc(C2CC2c2ccc(OCc3c(-c4c(Cl)cccc4Cl)noc3C3CC3)cc2Cl)cc1 (racemic) | 90 nM | 100% | 44 nM | 88% | –
O=C(O)c1cccc([C@H]2C[C@H](c3ccc(OCc4c(-c5c(Cl)cccc5Cl)noc4C4CC4)cc3Cl)C2)c1 | 24 nM | 100% | 15 nM | 89% | permeability [8]: 0%; fold change (FC) [9]: 319
O=C(O)c1cccc([C@H]2C[C@](OCCO)(c3ccc(OCc4c(-c5c(Cl)cccc5Cl)noc4C4CC4)cc3Cl)C2)c1 | 373 nM | 97% | 377 nM | 68% | –
